Reference: ChEMBL document CHEMBL1126008, “Decorporation of aged americium deposits by oral administration of lipophilic polyamino carboxylic acids” (1992)

Tests used:
Canis familiaris = experiment: In vitro elimination of Pu (given as citrate) from in vivo tagged canine liver cytosol after administration of the compound; value expressed as following filtrate to residue activity; assay type: functional, Canis lupus familiaris
Outline: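 Liver homogenate in 0.25 M sucrose from a dog injected with Pu-citrate 7 days before sacrifice. Spun 20 min at 40000g to give cytosol, which was dialyzed against 50 mM TRIS-HCl. Cytosol mixed 1:1 with 4 mM compound (stock) in 0.1 M TRIS-HCl, pH 7.5, 270–300 mOsm. Incubated 2 h at 40 °C, then pressure-filtered through a 10000 Da cutoff. Read-out: Pu filtrate/residue ratio; control had no compound.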

Rattus norvegicus [1] = experiment: Reduction in both femora 241Am after daily feeding of 200 uM of the compound/kg of body weight to rats for 10 days; assay type: functional
Outline: (§1)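 Sprague-Dawley rats aged 60 days, nine per group. ²⁴¹Am in citrate buffer pH 3.5 given as a single jugular iv injection. From one week later, compound given at 50 μmol/rat (about 200 μmol/kg) in a daily 25 g chow ration for 10 days; untreated controls. Tissues counted for ²⁴¹Am at necropsy. Reduction = […]. p values given.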

Rattus norvegicus [2] = experiment: Reduction in carcass 241Am after daily feeding of 200 uM of the compound/kg of body weight to rats for 10 days; assay type: functional; outline: as §1
Rattus norvegicus [3] = experiment: Reduction in liver 241Am after daily feeding of 200 uM of the compound/kg of body weight to rats for 10 days; assay type: functional; outline: as §1
Rattus norvegicus [4] = experiment: Reduction in one kidney 241AM after daily feeding of 200 uM of the compound/kg of body weight to rats for 10 days; assay type: functional; outline: as §1
Rattus norvegicus [5] = experiment: Reduction in whole body 241Am after daily feeding of 200 uM of the compound/kg of body weight to rats for 10 days; assay type: functional; outline: as §1
Rattus norvegicus [6] = experiment: Weight gain after daily feeding of 200 uM of the compound/kg of body weight to rats for 10 days; assay type: functional
Outline: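 Sprague-Dawley rats aged 60 days, nine per group, given ²⁴¹Am iv (jugular, citrate pH 3.5) one week before feeding began. Compound given at 50 μmol/rat (about 200 μmol/kg) daily in 25 g chow for 10 days; untreated controls. Weight gain over the feeding period reported as mean ± deviation.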

Rattus norvegicus [7] = species on record: Rattus norvegicus; experiment: Percent retention in rat carcass was measured in situ using intestinal tied-loop technique; assay type: functional, organism-based
Rattus norvegicus [8] = species on record: Rattus norvegicus; experiment: Percent retention in rat gut section was measured in situ using intestinal tied-loop technique; assay type: functional, organism-based
Rattus norvegicus [9] = species on record: Rattus norvegicus; experiment: Percent retention in rat liver was measured in situ using intestinal tied-loop technique; assay type: functional, organism-based
Rattus norvegicus [10] = species on record: Rattus norvegicus; experiment: Percent retention in rat lumen was measured in situ using intestinal tied-loop technique; assay type: functional, organism-based
Rattus norvegicus [11] = species on record: Rattus norvegicus; experiment: Percent retention in rat visera was measured in situ using intestinal tied-loop technique; assay type: functional, organism-based

How did the Activity (Canis familiaris) turn out when CCCCCCCCN(CCN(CCN(CCN(CC(=O)O)CC(=O)O)CC(=O)O)CC(=O)O)CC(=O)O was run?
Its Activity is 0.16.

For CCCCCCCCCCCCCCCCCCCCCCN(CCN(CCN(CCN(CC(=O)O)CC(=O)O)CC(=O)O)CC(=O)O)CC(=O)O, which Reduction (Rattus norvegicus [1]) is on record?
Its Reduction is 32%.

What about the Reduction (Rattus norvegicus [2]) of the same compound?
Its Reduction is 37%.

What about the Reduction (Rattus norvegicus [3]) of the same compound?
The Reduction was 89%.

What about the Reduction (Rattus norvegicus [4]) of the same compound?
Its Reduction is 26%.

And the Reduction (Rattus norvegicus [5])?
The Reduction was 44%.

And the Weight (Rattus norvegicus [6])?
Its Weight is 70.2 g.

Which results are given for CCCCCCCCCCCCN(CCN(CCN(CCN(CC(=O)O)CC(=O)O)CC(=O)O)CC(=O)O)CC(=O)O?
Activity (Canis familiaris): 0.26; Reduction (Rattus norvegicus [1]): 17%; Reduction (Rattus norvegicus [2]): 20%; Reduction (Rattus norvegicus [3]): 71%; Reduction (Rattus norvegicus [4]): 23%; Retention (Rattus norvegicus [7]): 20%; Retention (Rattus norvegicus [8]): 73%; Retention (Rattus norvegicus [9]): 3%; Retention (Rattus norvegicus [10]): 73%; Reduction (Rattus norvegicus [5]): 29%; Weight (Rattus norvegicus [6]): 55.7 g; Retention (Rattus norvegicus [11]): 4%
